ChEMBL document CHEMBL3120102, “Structure-based design, synthesis and biological evaluation of novel anthra[1,2-d]imidazole-6,11-dione homologues as potential antitumor agents” (2013)

Tests used:
Format in all cases: functional
[1] = Cytotoxicity against human Hs578T cells assessed as cell growth at 10 uM after 48 hrs by SRB assay; conditions: Hs-578T, read-out: Activity
[2] = test system: RXF 393; assay: Cytotoxicity against human RXF393 cells assessed as growth inhibition after 48 hrs by SRB assay
How it was run: (§1)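 NCI 60-cell-line screen, five-dose stage: each cell line exposed for 48 h to five concentrations spanning five log steps; cellular protein measured by sulforhodamine B colorimetry. A time-zero cell control and plates without drug are used to derive GI50, TGI and LC50 from log-concentration dose-response curves.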

[3] = test system: MDA-MB-435; assay: Cytotoxicity against human MDA-MB-435 cells assessed as growth inhibition after 48 hrs by SRB assay; how it was run: as §1
[4] = test system: HCT-15; assay: Cytotoxicity against human HCT15 cells assessed as growth inhibition after 48 hrs by SRB assay
How it was run: (§2)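 NCI 60-cell-line five-dose screen at […]. Drug exposure was 48 h, followed by sulforhodamine B protein staining. GI50, TGI and LC50 were calculated against a time-zero control and untreated plates, with dose–response curves plotted from log10 concentration.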

[5] = test system: MDA-MB-468; assay: Cytotoxicity against human MDA-MB-468 cells assessed as growth inhibition after 48 hrs by SRB assay; how it was run: as §1
[6] = test system: NCI-H460; assay: Cytotoxicity against human NCI-H460 cells assessed as growth inhibition after 48 hrs by SRB assay; how it was run: as §1
[7] = (§3) Cytotoxicity against human NCI-ADR-RES cells assessed as growth inhibition after 48 hrs by SRB assay; how it was run: as §1
[8] = test system: NCI/ADR-RES; assay: as §3; how it was run: as §1
[9] = test system: SR; assay: Cytotoxicity against human SR cells assessed as growth inhibition after 48 hrs by SRB assay
How it was run: (§4)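 NCI 60-cell-line screen, two stages. Five-dose testing at […]. Cellular protein measured by sulforhodamine B colorimetry after 48 h drug exposure. A time-zero control and drug-free plates are used to derive GI50, TGI and LC50 from dose-response curves plotted as log10 concentration per cell line.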

[10] = test system: A498; assay: Cytotoxicity against human A498 cells assessed as growth inhibition after 48 hrs by SRB assay; how it was run: as §2
[11] = test system: SK-MEL-2; assay: Cytotoxicity against human SK-MEL-2 cells assessed as growth inhibition after 48 hrs by SRB assay; how it was run: as §1
[12] = test system: 786-0; assay: Cytotoxicity against human 786-0 cells assessed as growth inhibition after 48 hrs by SRB assay; how it was run: as §2
[13] = test system: NCI-H322M; assay: Cytotoxicity against human NCI-H322M cells assessed as growth inhibition after 48 hrs by SRB assay; how it was run: as §1
[14] = test system: OVCAR-3; assay: Cytotoxicity against human OVCAR3 cells assessed as growth inhibition after 48 hrs by SRB assay; how it was run: as §1
[15] = test system: NCI-H522; assay: Cytotoxicity against human NCI-H522 cells assessed as growth inhibition after 48 hrs by SRB assay; how it was run: as §1
[16] = test system: IGROV-1; assay: Cytotoxicity against human IGROV1 cells assessed as growth inhibition after 48 hrs by SRB assay; how it was run: as §2
[17] = test system: PC-3; assay: Cytotoxicity against human PC3 cells assessed as growth inhibition after 48 hrs by SRB assay; how it was run: as §1
[18] = test system: BT-549; assay: Cytotoxicity against human BT549 cells assessed as growth inhibition after 48 hrs by SRB assay; how it was run: as §2
[19] = test system: UO-31; assay: (§5) Cytotoxicity against human UO31 cells assessed as growth inhibition after 48 hrs by SRB assay; how it was run: as §4
[20] = as §5; conditions: UO-31, 48 h; how it was run: as §4
[21] = test system: HT-29; assay: Cytotoxicity against human HT-29 cells assessed as growth inhibition after 48 hrs by SRB assay; how it was run: as §2
[22] = test system: Malme-3M; assay: Cytotoxicity against human MALME-3M cells assessed as growth inhibition after 48 hrs by SRB assay; how it was run: as §2
[23] = test system: HL-60(TB); assay: Cytotoxicity against human HL-60(TB) cells assessed as growth inhibition after 48 hrs by SRB assay
How it was run: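 NCI 60-cell panel five-concentration stage (0.01, 0.1, 1, 10, 100) in HL-60(TB). Cellular protein was measured by sulforhodamine B colorimetry after 48 h of exposure. A time-zero cell control and untreated plates allowed calculation of GI50, TGI and LC50. These were read from log10 concentration dose-response curves.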

[24] = test system: ACHN; assay: Cytotoxicity against human ACHN cells assessed as growth inhibition after 48 hrs by SRB assay; how it was run: as §2
[25] = test system: OVCAR-4; assay: (§6) Cytotoxicity against human OVCAR4 cells assessed as growth inhibition after 48 hrs by SRB assay; how it was run: as §1
[26] = as §6; conditions: OVCAR-4, 48 h; how it was run: as §1
[27] = test system: LOX IMVI; assay: Cytotoxicity against human LOXIMVI cells assessed as growth inhibition after 48 hrs by SRB assay; how it was run: as §2
[28] = test system: NCI-H23; assay: Cytotoxicity against human NCI-H23 cells assessed as growth inhibition after 48 hrs by SRB assay; how it was run: as §1
[29] = test system: SF-539; assay: Cytotoxicity against human SF539 cells assessed as growth inhibition after 48 hrs by SRB assay; how it was run: as §1
[30] = read-out: LC50 (the source's name)

Compound: O=C1c2ccccc2C(=O)c2c1ccc1[nH]c(=S)[nH]c21
- growth at 10 µM [1]: 104%

Compound: O=C1c2ccccc2C(=O)c2c1ccc1nc(SCCN3CCCC3)[nH]c21
- growth inhibition (GI) [2]: Dose-dependent effect
- GI50 ([2]; RXF 393, 48 h): 3.08 µM
- TGI ([2]; RXF 393, 48 h): 16.3 µM
- CC50 ([2]; RXF 393, 48 h, read-out: LC50 (the source's name)): 48.5 µM
- growth inhibition (GI) [3]: Dose-dependent effect
- GI50 ([3]; MDA-MB-435, 48 h): 4.18 µM
- LC50 ([3]; MDA-MB-435, 48 h): 43.9 µM
- TGI ([3]; MDA-MB-435, 48 h): 16.2 µM
- growth inhibition (GI) [4]: Dose-dependent effect
- GI50 ([4]; HCT-15, 48 h): 1.62 µM
- LC50 (concentration killing 50% of cells) ([4]; HCT-15, 48 h): 34.7 µM
- TGI ([4]; HCT-15, 48 h): 10.3 µM
- growth inhibition (GI) [5]: Dose-dependent effect
- GI50 ([5]; MDA-MB-468, 48 h): 1.33 µM
- LC50 ([5]; MDA-MB-468, 48 h): 7.05 µM
- TGI ([5]; MDA-MB-468, 48 h): 3.06 µM
- growth inhibition (GI) [6]: Dose-dependent effect
- TGI ([6]; NCI-H460, 48 h): 4.77 µM
- GI50 [7]: 6.98 µM
- LC50 (concentration causing 50% net cell kill) [7]: > 100 µM
- TGI [7]: 33.7 µM
- growth inhibition (GI) [8]: Dose-dependent effect
- GI50 [9]: 1.48 µM
- LC50 (50% lethal concentration) [9]: 86.3 µM
- TGI [9]: 4.19 µM
- growth inhibition (GI) [9]: Dose-dependent effect
- growth inhibition (GI) [10]: Dose-dependent effect
- GI50 ([10]; A498, 48 h): 5.82 µM
- TGI ([10]; A498, 48 h): 21.3 µM
- CC50 ([10]; A498, 48 h, read-out: LC50 (the source's name)): 49.4 µM
- growth inhibition (GI) [11]: Dose-dependent effect
- GI50 ([11]; SK-MEL-2, 48 h): 17.1 µM
- LC50 (50% lethal concentration) ([11]; SK-MEL-2, 48 h): 63.5 µM
- TGI ([11]; SK-MEL-2, 48 h): 32.9 µM
- growth inhibition (GI) [12]: Dose-dependent effect
- GI50 ([12]; 786-0, 48 h): 11.7 µM
- LC50 (concentration causing 50% net cell kill) ([12]; 786-0, 48 h): 54.7 µM
- TGI ([12]; 786-0, 48 h): 25.3 µM
- TGI [13]: 21.4 µM
- growth inhibition (GI) [13]: Dose-dependent effect
- growth inhibition (GI) [14]: Dose-dependent effect
- GI50 ([14]; OVCAR-3, 48 h): 2.76 µM
- LC50 (50% lethal concentration) ([14]; OVCAR-3, 48 h): 35.6 µM
- TGI ([14]; OVCAR-3, 48 h): 11.1 µM
- growth inhibition (GI) [15]: Dose-dependent effect
- TGI ([15]; NCI-H522, 48 h): 32.5 µM
- growth inhibition (GI) [16]: Dose-dependent effect
- GI50 ([16]; IGROV-1, 48 h): 0.56 µM
- LC50 ([16]; IGROV-1, 48 h): 22.4 µM
- TGI ([16]; IGROV-1, 48 h): 3.39 µM
- growth inhibition (GI) [17]: Dose-dependent effect
- GI50 ([17]; PC-3, 48 h): 2.57 µM
- LC50 ([17]; PC-3, 48 h): 43.4 µM
- TGI ([17]; PC-3, 48 h): 11 µM
- growth inhibition (GI) [18]: Dose-dependent effect
- GI50 ([18]; BT-549, 48 h): 12.5 µM
- LC50 (concentration killing 50% of cells) ([18]; BT-549, 48 h): 55.8 µM
- TGI ([18]; BT-549, 48 h): 26.4 µM
- growth inhibition (GI) [19]: Dose-dependent effect
- GI50 [20]: 2.08 µM
- LC50 [20]: 44.9 µM
- TGI [20]: 15.8 µM
- growth inhibition (GI) [21]: Dose-dependent effect
- GI50 ([21]; HT-29, 48 h): 1.81 µM
- TGI ([21]; HT-29, 48 h): 4.66 µM
- CC50 ([21]; HT-29, 48 h, read-out: LC50 (the source's name)): 15.2 µM
- GI50 [22]: 14 µM
- TGI [22]: 28.8 µM
- growth inhibition (GI) [22]: Dose-dependent effect
- CC50 [22, 30]: 59.4 µM
- growth inhibition (GI) [23]: Dose-dependent effect
- GI50 ([23]; HL-60, 48 h): 1.13 µM
- LC50 ([23]; HL-60, 48 h): 57.6 µM
- TGI ([23]; HL-60, 48 h): 11.9 µM
- GI50 [24]: 2.34 µM
- TGI [24]: 16.5 µM
- growth inhibition (GI) [24]: Dose-dependent effect
- CC50 [24, 30]: 41.1 µM
- growth inhibition (GI) [25]: Dose-dependent effect
- GI50 [26]: 1.89 µM
- LC50 (concentration killing 50% of cells) [26]: 38.9 µM
- TGI [26]: 7.34 µM
- GI50 [27]: 1.43 µM
- LC50 [27]: 6.25 µM
- TGI [27]: 2.99 µM
- growth inhibition (GI) [27]: Dose-dependent effect
- growth inhibition (GI) [28]: Dose-dependent effect
- TGI ([28]; NCI-H23, 48 h): 25.7 µM
- growth inhibition (GI) [29]: Dose-dependent effect
- GI50 ([29]; SF-539, 48 h): 6.79 µM
- TGI ([29]; SF-539, 48 h): 20.2 µM
- CC50 ([29]; SF-539, 48 h, read-out: LC50 (the source's name)): 47.4 µM
